Source: ChEMBL document CHEMBL1142173, “Novel macrolide resistance module carried by the IncP-1beta resistance plasmid pRSB111, isolated from a wastewater treatment plant” (2007)
≈ marks a conversion by molar mass, not a printed value.

How the values were obtained:
Format in all cases: functional
Pseudomonas sp. [1] = experiment: Antibacterial activity against Pseudomonas sp. B13 GFP1
Pseudomonas sp. [2] = experiment: Antibacterial activity against Pseudomonas sp. B13 GFP1 containing multiresistance plasmid pRSB101
Pseudomonas sp. [3] = experiment: Antibacterial activity against Pseudomonas sp. B13 GFP1 containing macrolide resistance plasmid pRSB111
How it was run: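 Host is Pseudomonas sp. strain B13 GFP1 carrying pRSB111, captured by exogenous mating from wastewater-plant final effluent. It is maintained in LB with erythromycin (300 μg/ml) at 30°C. MIC is in μg/ml, with the plasmid-free B13 GFP1 strain tested alongside.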

Escherichia coli [4] = experiment: Antibacterial activity against Escherichia coli DH5-alpha containing pUC18; conditions: DH5alpha
How it was run: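 MIC measured for E. coli DH5α transformed with the empty vector pUC18, which served as the control. It was tested alongside DH5α carrying pUC18 clones of PCR-amplified fragments of the pRSB111 macrolide resistance region (mphR(E), mph(E), mrx(E)).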

Escherichia coli [5] = experiment: Antibacterial activity against Escherichia coli DH5-alpha containing macrolide-resistant pUC18-mph(E) region; conditions: DH5alpha
How it was run: (§1)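 Host is E. coli DH5α carrying pUC18 with PCR-amplified fragments of the pRSB111 macrolide resistance region (covering mphR(E), mph(E) and/or mrx(E)). MIC is read per recombinant strain, with DH5α carrying empty pUC18 as control.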

Escherichia coli [6] = experiment: Antibacterial activity against Escherichia coli DH5-alpha containing macrolide-resistant pUC18-mrx(E) region; conditions: DH5alpha; how it was run: as §1
Escherichia coli [7] = experiment: Antibacterial activity against Escherichia coli DH5alpha containing macrolide-resistant pUC18-mph(E)-mrx(E) region; how it was run: as §1

Row | SMILES | MIC (Pseudomonas sp. [1]) [µg/mL] | MIC (Pseudomonas sp. [2]) [µg/mL] | MIC (Pseudomonas sp. [3]) [µg/mL] | MIC (Escherichia coli [4]) [µg/mL] | MIC (Escherichia coli [5]) [µg/mL] | MIC (Escherichia coli [6]) [µg/mL] | MIC (Escherichia coli [7]) [µg/mL]
1 | CC[C@H]1OC(=O)[C@H](C)[C@@H](O[C@H]2C[C@@](C)(OC)[C@@H](O)[C@H](C)O2)[C@H](C)[C@@H](O[C@@H]2O[C@H](C)C[C@H](N(C)C)[C@H]2O)[C@](C)(O)C[C@@H](C)C(=O)[C@H](C)[C@@H](O)[C@]1(C)O [ERYTHROMYCIN] | 20 (≈ 27.3 µM) | 2500 (≈ 3410 µM) | 2500 (≈ 3410 µM) | 200 (≈ 273 µM) | 250 (≈ 341 µM) | 150 (≈ 204 µM) | 2400 (≈ 3270 µM)
2 | CC[C@H]1OC(=O)[C@H](C)[C@@H](O[C@H]2C[C@@](C)(OC)[C@@H](O)[C@H](C)O2)[C@H](C)[C@@H](O[C@@H]2O[C@H](C)C[C@H](N(C)C)[C@H]2O)[C@](C)(O)C[C@@H](C)/C(=N\OCOCCOC)[C@H](C)[C@@H](O)[C@]1(C)O [ROXITHROMYCIN] | 25 (≈ 29.9 µM) | 1200 (≈ 1430 µM) | 1400 (≈ 1670 µM) | 450 (≈ 538 µM) | 550 (≈ 657 µM) | 300 (≈ 358 µM) | 2500 (≈ 2990 µM)
3 | CC[C@H]1OC(=O)C[C@@H](O)[C@H](C)[C@@H](O[C@@H]2O[C@H](C)[C@@H](O[C@H]3C[C@@](C)(O)[C@@H](O)[C@H](C)O3)[C@H](N(C)C)[C@H]2O)[C@@H](CC=O)C[C@@H](C)C(=O)/C=C/C(C)=C/[C@@H]1CO[C@@H]1O[C@H](C)[C@@H](O)[C@@H](OC)[C@H]1OC [TYLOSIN] | 150 (≈ 164 µM) | 150 (≈ 164 µM) | 400 (≈ 437 µM) |  |  |  | 
